Data from article PMC5766413 (European journal of pharmacology, 2017).
Like-named read-outs stand apart in the source and are kept apart here.

Assays:
NK1 receptor [1] = details: dogs; ref unpublished observations; cited from earlier work
NK1 receptor [2] = details: minipigs; ref unpublished observations; cited from earlier work
NK1 receptor [3] = details: monkeys; ref unpublished observations; cited from earlier work
[4] = tested on: blood pressure of guinea pigs; details: intra-arterial, ref Beattie et al, 1993; cited from earlier work
NK2 over NK1 receptors = details: ref Rupniak et al, unpublished results; cited from earlier work
[5] = tested on: colorectum of anesthetized, acutely spinalized rats; experiment: Colorectal manometry with balloon catheter; format: in vivo, rat
In short: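 Urethane-anesthetized (1.2–1.4 g/kg SC) female rats, cord cut at T9–T10 ≥60 min before dosing, 37°C. Rectal balloon catheter was inflated in 0.1–0.2 ml saline steps to a steady 15–20 mmHg (0.3–0.7 ml total). Vehicle, then ascending SC doses in saline, 20–45 min apart. Pressure AUC over 0–5 min per dose; duration of raised activity noted; mean + S.D., ANOVA with Dunnett's test.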

[6] = tested on: anesthetized, acutely spinalized rats; experiment: Other pharmacodynamic observations; format: in vivo, rat
In short: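 In urethane-anesthetized female rats with T9–T10 cord transection ≥60 min before dosing, vehicle then ascending IV, SC or IM doses of test compound in 0.9% saline were given. Changes in skin color (ear and paw flushing), salivation and lacrimation were recorded when present; respiration was watched visually for obvious changes.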

[7] = tested on: blood pressure of anesthetized, acutely spinalized rats; experiment: Blood pressure; format: in vivo, rat; details: up to 30 μg/kg IV and 300 μg/kg SC
In short: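 Female rats were anesthetized with urethane (1.2–1.4 g/kg SC) and kept at 37°C, with the spinal cord transected at T9–T10 at least 60 min before dosing. Test compound was given in 0.9% saline IV (200 μl plus 300 μl saline flush) or SC, vehicle first. Blood pressure was recorded continuously via the carotid artery, with heart rate derived off line from that signal. Values are change from the pre-dose baseline; one-way ANOVA.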

[8] = tested on: bladder of anesthetized, acutely spinalized rats; format: in vivo, rat
In short: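 Acutely spinalized (T9–T10, ≥60 min earlier), urethane-anesthetized female rats. Capacity was taken as the mean of three saline fills (0.04–0.1 ml/min, urethra open) until leak. Meatus then clamped, bladder held at 70% capacity; vehicle and ascending IV or SC doses ≥20 min apart. Contraction defined as ≥5 mmHg above baseline within 5 min; onset, time to peak, 30-min AUC and response duration; mean + S.D.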

[9] = tested on: human detrusor muscle strips; details: relative to KCL; ref Palea et al, 1996; cited from earlier work

Row | Molecule | Effect on transient hypotension after IV injection of NKA and LMN-NKA (NK1 receptor [1]) | Effect on transient hypotension after IV injection of NKA and LMN-NKA (NK1 receptor [2]) | Effect on transient hypotension after IV injection of NKA and LMN-NKA (NK1 receptor [3]) | Blood pressure effect [4] | Selectivity for NK2 over NK1 receptors (NK2 over NK1 receptors) [fold] | Duration of action on colorectal pressure ([5]; SC 100 and 300 μg/kg) [min] | Increase in colorectal pressure ([5]; SC, highest doses tested were 100 and 300 μg/kg) | Respiration (visual observation, words) ([6]; LMN-NKA up to 300 μg/kg SC or IM, NKA and GR 64349 at the doses tested) | Flushing ([6]; NKA at similar, GR 64349 at higher doses compared to LMN-NKA) | Blood pressure effect [7] | Duration of the bladder pressure response ([8]; 1 μg/kg IV, N=3, mean ± S.D.) [min] | Duration of the bladder pressure response ([8]; 300 μg/kg SC, N=4 for GR 64349, N=11 for LMN-NKA, mean ± S.D.) [min] | Onset of the increase in bladder pressure ([8]; 0.01–10 μg/kg IV and 1–300 μg/kg SC) [min] | Maximal contraction of detrusor muscle strips [9]
1 | spantide I | blocked | blocked | blocked |  |  |  |  |  |  |  |  |  |  | 
2 | [Lys^3,Gly^8-R-gamma-lactam-Leu^9]-NKA(3–10) [GR 64349] |  |  |  | transient drop in blood pressure | > 250 | 20 to 25 | only at the highest doses tested | No obvious changes in respiration | transient flushing of the ears and paws | No significant blood pressure changes | 1.5 ± 0.07 | 23.9 ± 12.22 | < 1 | equivalent to maximal KCL-induced contractions
3 | COc1ccccc1CN[C@H]1CCCN[C@H]1c1ccccc1 [CP-99,994] | blocked | blocked | blocked |  |  |  |  |  |  |  |  |  |  | 
